Measurements: ChEMBL document CHEMBL1255219, “Discovery of a β-d-2'-deoxy-2'-α-fluoro-2'-β-C-methyluridine nucleotide prodrug (PSI-7977) for the treatment of hepatitis C virus” (J Med Chem, 2010)

How the values were obtained:
[1] = Tmax in cynomolgus monkey plasma at 50 mg/kg, po qd for 4 days; assay type: ADME, organism-based, Macaca fascicularis; parameters: dose 50 mg/kg, route oral
Outline: (§1)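 Oral gavage (dog gastric, monkey nasogastric), 50 mg/kg in 20% w/v hydroxypropyl-β-cyclodextrin in water, 2.5 mL/kg, once daily for 4 consecutive days. Blood sampled into K2EDTA at 1, 2, 4, 6, 12 and 24 h postdose on day 3. Prodrug in plasma quantified by LC/MS/MS, noncompartmental analysis.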

Rattus norvegicus [2] = test: Toxicity in rat assessed as change in body weight at 50 to 1800 mg/kg, po after 14 days; assay type: organism-based; parameters: dose 50-1800 mg/kg, route oral; settings: in vivo, 336 h
Outline: (§2)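 Rats (CD SD, 4–5 weeks, 76–100 g) given a single oral dose of 50, 300 or 1800 mg/kg, or vehicle (30% PEG400/30% Tween 20/20% corn oil/20% water). Observed daily for 14 days with daily body weights. Necropsy on day 15 with macroscopic examination and liver and paired kidney weights.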

[3] = Half life in simulated intestinal fluid of pH 7.5 at 50 ug/mL; assay type: physicochemical
Outline: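 Compound at 50 μg/mL in simulated gastric fluid (pH 1.2) or simulated intestinal fluid (pH 7.5), 37 °C, 20 h. Injected by reverse-phase HPLC every 2 h, peak area at 260 nm.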

Rattus norvegicus [4] = test: Toxicity in rat assessed as change in kidney weight at 50 to 1800 mg/kg, po after 14 days; assay type: organism-based; parameters: dose 50-1800 mg/kg, route oral; settings: in vivo, 336 h; outline: as §2
[5] = Cytotoxicity against human erythroid progenitor cells after 14 to 16 days
Rattus norvegicus [6] = test: Toxicity in rat assessed as mortality at 50 to 1800 mg/kg, po after 14 days; assay type: organism-based; parameters: dose 50-1800 mg/kg, route oral; settings: in vivo, 336 h; outline: as §2
Hepatitis C virus [7] = test: Antiviral activity against HCV infected in human clone A cells assessed as inhibition of cellular rRNA replication at 50 uM; assay type: functional, Hepacivirus hominis
[8] = AUC (0 to t) in cynomolgus monkey plasma at 50 mg/kg, po qd for 4 days; assay type: ADME, organism-based, Macaca fascicularis; parameters: dose 50 mg/kg, route oral; outline: as §1
[9] = Tmax in dog plasma at 50 mg/kg, po qd for 4 days; assay type: ADME, organism-based, Canis lupus familiaris; parameters: dose 50 mg/kg, route oral; outline: as §1
Rattus norvegicus [10] = test: Tmax in rat liver assessed as 2'-F-2'-C-Methyluridine-5''-TP level at 50 mg/kg, po; assay type: ADME, organism-based; parameters: dose 50 mg/kg, route oral; settings: in vivo
Outline: (§3)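 Rats given a single oral gavage dose of 50 mg/kg in 0.5% carboxymethylcellulose sodium, 5 mL/kg. Livers taken at 0.5, 1, 2, 4, 6 and 12 h after CO2 sacrifice and ice-cold saline perfusion, then snap-frozen. Homogenized in 3 volumes of cold 70% methanol with 20 mM EDTA/EGTA. Triphosphate measured by LC/MS/MS (ESI, MRM negative mode), noncompartmental analysis.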

HepG2 = test: Cytotoxicity against human HepG2 cells at 100 uM; assay type: cell-based; settings: hepg2, 100 µM
Outline: (§4)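 Huh7, HepG2 and BxPC3 cells at 2 × 10^3 per well, CEM at 5 × 10^3 per well. Compound serially diluted from 100 μM, 8 days at 37 °C. MTS added for 2 h, absorbance read at 490 nm with medium-only blanks. CC50 taken relative to untreated cells.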

[11] = Cytotoxicity against human BxPC3 cells at 100 uM; assay type: cell-based; settings: bxpc-3, 100 µM; outline: as §4
Cynomolgus monkey [12] = test: Metabolic stability in cynomolgus monkey liver assessed as 2'-F-2'-C-Methyluridine-5''-triphosphate level at 50 mg/kg, po; assay type: ADME, organism-based, Macaca fascicularis; parameters: dose 50 mg/kg, route oral; settings: in vivo
Outline: (§5)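 Dogs and cynomolgus monkeys gavaged once daily with 50 mg/kg in 20% w/v hydroxypropyl-β-cyclodextrin for 4 days. At 4 h postdose on day 4, under pentobarbital, the liver was perfused with ice-cold saline via a portal cannula. Five lobe samples were snap-frozen and homogenized in 3 volumes of cold 70% methanol with 20 mM EDTA/EGTA. Prodrug and triphosphate measured by LC/MS/MS.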

[13] = AUC (0 to infinity) in dog plasma at 50 mg/kg, po qd for 4 days; assay type: ADME, organism-based, Canis lupus familiaris; parameters: time infinity, dose 50 mg/kg, route oral; outline: as §1
Cynomolgus monkey [14] = test: Metabolic stability in cynomolgus monkey liver assessed as prodrug level at 50 mg/kg, po; assay type: ADME, organism-based, Macaca fascicularis; parameters: dose 50 mg/kg, route oral; settings: in vivo; outline: as §5
CCRF-CEM = test: Cytotoxicity against human CEM cells at 100 uM; assay type: cell-based; outline: as §4
Canis familiaris [15] = test: Metabolic stability in dog liver assessed as prodrug level at 50 mg/kg, po; assay type: ADME, organism-based, Canis lupus familiaris; parameters: dose 50 mg/kg, route oral; settings: in vivo; outline: as §5
[16] = Cytotoxicity against HuH7 cells at 100 uM; assay type: cell-based; settings: human, huh-7, 100 µM; outline: as §4
Homo sapiens = organism: Homo sapiens; test: Half life in human plasma at 100 uM
[17] = Cmax in cynomolgus monkey plasma at 50 mg/kg, po qd for 4 days; assay type: ADME, organism-based, Macaca fascicularis; parameters: dose 50 mg/kg, route oral; outline: as §1
Rattus norvegicus [18] = test: Toxicity in rat assessed as change in macroscopic pathology at 50 to 1800 mg/kg, po after 14 days; assay type: organism-based; parameters: dose 50-1800 mg/kg, route oral; settings: in vivo, 336 h; outline: as §2
Rattus norvegicus [19] = test: Cmax in rat liver assessed as 2'-F-2'-C-Methyluridine-5''-TP level at 50 mg/kg, po; assay type: ADME, organism-based; parameters: dose 50 mg/kg, route oral; settings: in vivo; outline: as §3
Hepatitis C virus [20] = test: Antiviral activity against HCV infected in human clone A cells; assay type: functional, Hepacivirus hominis; settings: Hepatitis C virus
Outline: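 Clone A replicon cells seeded at 1500 cells/well. Compounds serially diluted in G418-free culture medium and added, then incubated 4 days at 37 °C in 5% CO2. HCV RNA quantified by real-time RT-PCR as ΔCt relative to the mean no-drug control.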

[21] = Half life in human liver S9 fraction at 100 uM; assay type: ADME, subcellular
Outline: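 Compound at 100 μM in 50 mM K2HPO4 pH 7.4 with 5 mM MgCl2. Started with 4 mg/mL human liver S9 at 37 °C. Samples at 0–24 h quenched with acetonitrile. Parent remaining measured by LC/MS/MS peak area relative to 0 h, and half-life calculated.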

Rattus norvegicus [22] = test: AUC (0 to infinity) in rat liver assessed as 2'-F-2'-C-Methyluridine-5''-TP level at 50 mg/kg, po; assay type: ADME, organism-based; parameters: time infinity, dose 50 mg/kg, route oral; settings: in vivo; outline: as §3
[23] = AUC (0 to infinity) in cynomolgus monkey plasma at 50 mg/kg, po qd for 4 days; assay type: ADME, organism-based, Macaca fascicularis; parameters: time infinity, dose 50 mg/kg, route oral; outline: as §1
[24] = AUC (0 to t) in dog plasma at 50 mg/kg, po qd for 4 days; assay type: ADME, organism-based, Canis lupus familiaris; parameters: dose 50 mg/kg, route oral; outline: as §1
[25] = Cytotoxicity against human myeloid progenitor cells after 14 to 16 days
[26] = Half life in simulated gastric fluid at pH 1.2 at 50 ug/mL; assay type: physicochemical
Outline: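 Compound at 50 μg/mL in simulated gastric fluid (pH 1.2) or simulated intestinal fluid (pH 7.5), 37 °C, 20 h. Injected by reverse-phase HPLC every 2 h, peak area at 260 nm. Percent parent remaining relative to 0 h, giving half-life.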

[27] = Permeability by PAMPA assay; assay type: ADME; settings: read-out: permeability
Outline: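 PAMPA with a lecithin-in-dodecane (20 mg/mL) coated filter donor. Donor held 200 μg/mL compound in PBS pH 7.4 with 2% DMSO; acceptor held PBS with 2% DMSO. Left 24 h. Donor and acceptor concentrations measured by LC/MS/MS (MRM), and Pe calculated from concentrations, volumes, filter area and time.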

[28] = Cmax in dog plasma at 50 mg/kg, po qd for 4 days; assay type: ADME, organism-based, Canis lupus familiaris; parameters: dose 50 mg/kg, route oral; outline: as §1
Rattus norvegicus [29] = test: Toxicity in rat assessed as change in liver weight at 50 to 1800 mg/kg, po after 14 days; assay type: organism-based; parameters: dose 50-1800 mg/kg, route oral; settings: in vivo, 336 h; outline: as §2
Rattus norvegicus [30] = test: AUC (0 to t) in rat liver assessed as 2'-F-2'-C-Methyluridine-5''-TP level at 50 mg/kg, po; assay type: ADME, organism-based; parameters: dose 50 mg/kg, route oral; settings: in vivo; outline: as §3
Canis familiaris [31] = test: Metabolic stability in dog liver assessed as 2'-F-2'-C-Methyluridine-5''-triphosphate level at 50 mg/kg, po; assay type: ADME, organism-based, Canis lupus familiaris; parameters: dose 50 mg/kg, route oral; settings: in vivo; outline: as §5

COC(=O)[C@H](C)NP(=O)(OC[C@H]1O[C@@H](n2ccc(=O)[nH]c2=O)[C@](C)(F)[C@@H]1O)Oc1ccccc1 (some centres undefined)
Tmax [1]: 0.25 h | Activity (Rattus norvegicus [2]): Non-toxic | half-life at 50 ug/mL [3]: > 20 h | Activity (Rattus norvegicus [4]): Non-toxic | IC50 [5]: > 50 µM | Activity (Rattus norvegicus [6]): Non-toxic | inhibition at 50 µM (Hepatitis C virus [7]): 0% | AUC(0-t) at 96 h [8]: 27 ng·h/mL | Tmax [9]: 1 h | Tmax (Rattus norvegicus [10]): 6 h | Activity (HepG2): Non-toxic | Activity [11]: Non-toxic | Drug uptake (Cynomolgus monkey [12]): 26 ng/g | AUC(0-inf) [13]: 420 ng·h/mL | Drug uptake (Cynomolgus monkey [14]): 4.66 ng/g | Activity (CCRF-CEM): Non-toxic | Drug uptake (Canis familiaris [15]): 5.24 ng/g | Activity [16]: Non-toxic | half-life at 100 µM (Homo sapiens): 16.7 h | Cmax [17]: 19 ng/mL | Activity (Rattus norvegicus [18]): Non-toxic | Cmax (Rattus norvegicus [19]): 1985 ng/g | EC90 (Hepatitis C virus [20]): 0.91 µM | half-life at 100 µM [21]: 0.18 h | AUC (Rattus norvegicus [22]): 18968 ng·h/g | AUC(0-inf) [23]: 34 ng·h/mL | AUC(0-t) at 96 h [24]: 418 ng·h/mL | IC50 [25]: > 50 µM | half-life at 50 ug/mL [26]: 15.5 h | Papp [27]: 0.007 ×10⁻⁶ cm/s | Cmax [28]: 317 ng/mL | Activity (Rattus norvegicus [29]): Non-toxic | AUC (Rattus norvegicus [30]): 14206 ng·h/g | Drug uptake (Canis familiaris [31]): 4960 ng/g
